Screening data as filed in PubChem.
Most compounds without a hit are left out; they make up all but 1.2% or so of the library.
bovine MsrA act: activators of bovine methionine sulfoxide reductase A; purified bovine MsrA, absorbance read-out; activation, % at 10.6 µM; hit rate 0.3% among 360,000; AID 602163; in the data active = activation above about 7.5%;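 note: 0% = vehicle and 100% = reference activator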
MsrA inhibitor: inhibits bovine methionine sulfoxide reductase A; hit rate 0.75% among 360,000; purified bovine MsrA, absorbance read-out; AID 651718; inhibition, % at 15.5 µM;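 note: 0% = vehicle wells with enzyme and 100% = reference inhibitor wells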
Bfl-1 A1 inh: inhibitors of the anti-apoptotic protein A1, read as caspase activation. MEF A1-2A-BIM cells, Caspase-Glo 3/7 luminescence, 3 h; percent of clofoctol response, vehicle zero. caspase activation, % (test concentration not listed). hit rate 0.066% among 330,000;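 active = over half of replicate activation scores above 10%, or exactly half above 10 with the replicate mean above 10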
procasp3 activ: procaspase-3 (human) activation. hit rate 0.11% among 330,000. activation, % at 8.5 µM. P42574. recombinant procaspase-3 D3A, Ac-DEVD-pNA absorbance 405 nm;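 active = activation above the mean of all tested compounds plus 3 SD, cut at about 21% in these data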;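 note: 0% = DMSO alone and 100% = DMSO wells spiked with extra 5 µM PC-3 D3A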
Target sequence (P42574 whole entry D9A/D28A/D175A): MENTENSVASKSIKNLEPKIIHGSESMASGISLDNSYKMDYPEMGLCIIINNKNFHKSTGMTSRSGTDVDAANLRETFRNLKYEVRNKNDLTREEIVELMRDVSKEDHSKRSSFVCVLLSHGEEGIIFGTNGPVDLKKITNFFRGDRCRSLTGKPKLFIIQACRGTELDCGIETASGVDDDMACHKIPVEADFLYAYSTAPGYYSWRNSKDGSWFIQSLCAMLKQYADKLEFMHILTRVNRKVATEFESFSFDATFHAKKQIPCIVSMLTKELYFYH
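Assay system – Procaspase-3 D3A mutant, all three cleavage aspartates alanine · Controls – DMSO-only low control, 5 µM PC-3 D3A high control · Schedule – 1 h compound preincubation, 2 h substrate hydrolysis at 25 °C · Signal – 405 nm absorbance of p-nitroaniline, reads at 0 and 120 min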
proCasp7 act: activates human procaspase-7, counter-screen for procaspase-3 activators. P55210. recombinant procaspase-7, Ac-DEVD-pNA absorbance 405 nm; D23A/D198A/D206A triple mutant, cannot self-cleave; scale: DMSO 0, 5 µM enzyme 100. activation, % at 8.5 µM. hit rate 0.093% among 330,000. AID 463210;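 active = percent activation above the screen-wide mean plus 3 SD, cut at about 25% in these data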
Target sequence (P55210 whole entry D23A/D198A/D206A): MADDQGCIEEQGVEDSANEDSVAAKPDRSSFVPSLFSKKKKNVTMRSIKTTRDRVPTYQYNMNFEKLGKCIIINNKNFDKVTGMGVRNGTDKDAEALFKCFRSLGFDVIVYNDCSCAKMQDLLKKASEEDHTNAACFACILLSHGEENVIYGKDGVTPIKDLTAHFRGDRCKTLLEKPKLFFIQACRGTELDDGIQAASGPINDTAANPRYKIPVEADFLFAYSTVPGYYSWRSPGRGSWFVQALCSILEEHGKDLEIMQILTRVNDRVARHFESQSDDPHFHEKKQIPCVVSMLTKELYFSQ
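Material: Procaspase-7 triple mutant (PC-7 D3A) | Quantity: 2 µM procaspase-7 mutant as dispensed | Reagent: DEVD-pNA substrate | Times: 1 h preincubation, 2 h reaction | Technique: 405 nm absorbance of p-nitroaniline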
MsrA conf: bovine MsrA inhibition, confirmed | shares compounds with MsrA inhibitor | purified bovine MsrA, absorbance read-out | inhibition, % at 15.5 µM | hit rate 41% among 2,300;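 note: coupled to thioredoxin reductase with NADPH and selenocystamine and DMSO as substrate; 0% = vehicle only and 100% = full effect of reference inhibitor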
* marks the source's active call; other numbers are inactive results; u = inconclusive; x = no result shown. Cut-off read from the data, not from the text of the source, unless noted: active = inhibition above about 4.5%; inactive = the rest.

SMILES | bovine MsrA act | MsrA inhibitor | Bfl-1 A1 inh | procasp3 activ | proCasp7 act | MsrA conf
CCSc1nc(N2CCOCC2)c2c(c1C#N)CCCC2 | -4.6 | 13.0* | -0.4 | -6.6 | -7.2 | 13.1*
CN(C)c1ccc(/C=N\Nc2ccccn2)cc1 | -4.9 | 3.4 | -8.8 | -22.5 | -13.6 | x
O=C(N/N=C\c1c[nH]c2ccccc12)c1ccc(O)cc1 | -5.0 | 5.3* | -0.4 | x | x | 4.1
COc1ccccc1NC(=O)CN1CCN(c2ccc(F)cc2)CC1 | -4.1 | -1.1 | x | x | x | x
CCCOc1c(OC)cccc1C1CC(=O)Nc2cc3c(cc21)OCO3 (configuration not stated) | -3.7 | 5.1* | 0.7 | -10.5 | 0.3 | 4.7*
CN1c2ccsc2/C(=N/NC(=O)c2c(F)cccc2F)CS1(=O)=O | -3.5 | 2.6 | 0.4 | -0.6 | 7.7 | x
CNC(=O)CSc1nc2nc(C)cc(C)n2n1 | -2.1 | 0.4 | 0.2 | -1.4 | 7.9 | x
COc1cc(/C=N/NC(=O)c2cc(C3CC3)[nH]n2)ccc1O | -6.1 | 5.2* | -0.4 | 6.9 | 5.2 | 2.6
Cn1c2ccccc2c(=O)c2cc(C#Cc3ccccn3)ccc21 | -0.2 | -0.1 | -7.0 | -6.2 | 1.4 | x
Cc1cc(C(=O)Nc2nnc(C3CCCCC3)s2)no1 | -3.1 | 1.6 | 0.1 | 0.1 | 1.4 | x
CN(CCO)S(=O)(=O)c1ccc2c(c1)C(=NNC(N)=O)c1cc(S(=O)(=O)N(C)CCO)ccc1-2 | -4.8 | 4.8* | 0.7 | -3.2 | -7.8 | 3.4
COc1ccc(/C=N/Nc2nc(N)cc(Cl)n2)cc1OC | -2.6 | 5.8* | -1.0 | -2.7 | 0.9 | 2.6
O=C1CC(C(=O)Nc2ccc(Br)cc2)S/C(=N\N=C\c2ccco2)N1 (configuration not stated) | -14.3 | 2.2 | -0.8 | -10.2 | 4.4 | x
COCc1cc(C)nc(OCC(=O)N/N=C/c2ccccc2O)c1C#N | -1.7 | 3.1 | -1.0 | 4.2 | -1.6 | x
CSC1=NC(=O)/C(=C/c2ccc(SC)cc2)S1 | -5.1 | 0.3 | -0.3 | -14.7 | -5.8 | x
COc1ccc(/C=N/N=C2\SC(CC(=O)O)C(=O)N2c2ccccc2)c(OC)c1 (configuration not stated) | -6.2 | 4.7* | 0.1 | 4.8 | 4.5 | 6.1*
COc1ccc(-c2ccc3c(c2)S(=O)(=O)c2cccc(C(=O)NC4CCCC4)c2C3=O)cc1OC | -1.7 | -0.2 | 0.2 | 6.0 | 1.6 | x
O=C1CC(C(=O)Nc2ccccc2)S/C(=N\N=C\c2ccco2)N1 (configuration not stated) | -5.8 | 5.0* | -0.4 | -9.0 | 10.5 | 5.4*
COc1ccc(C2=NS(=O)(=O)N(C)C(C(=O)N3CCN(C)CC3)=C2)cc1 | -3.6 | 5.9* | 1.8 | -2.8 | 13.3 | 2.8
COc1ccccc1N1CCN(C(=O)CCNS(=O)(=O)c2cc(Br)cnc2N)CC1 | -12.9 | 1.6 | -0.5 | -3.9 | 0.6 | x
CC1(C)Cc2nc(N3CCCC3)c(C#N)cc2CO1 | -11.3 | 8.7* | -0.4 | -5.5 | -1.5 | 5.4*
O=C(N/N=C/C=N/NC(=O)c1ccco1)c1ccco1 | -13.3 | 7.6* | 0.2 | 4.1 | 7.6 | 6.1*
Cc1ccccc1NC(=O)COC(=O)/C=C/c1cn(-c2ccccc2)nc1-c1cccnc1 | -4.9 | 0.7 | 0.8 | 0.8 | 6.1 | x
COc1cc2sc(-c3ccc(S(C)(=O)=O)cc3)c(C(=O)NCCCCO)c2cc1OC | -4.2 | 5.5* | u | 0.1 | 3.4 | 2.5
O=C(Nc1sc2c(c1C(=O)O)CCCCC2)c1ccco1 | -1.2 | 6.0* | -7.0 | -7.2 | -3.2 | 4.4
SMILES | bovine MsrA act | MsrA inhibitor | Bfl-1 A1 inh | procasp3 activ | proCasp7 act | MsrA conf
CCS(=O)(=O)N1CCN(c2ccc([N+](=O)[O-])c(NCc3cccnc3)c2)CC1 | -13.6 | 5.4* | 2.0 | -2.1 | -2.6 | 1.6
COC(=O)c1cc2c(c3c4cc(C)ccc4n(S(=O)(=O)c4cccc(C)c4)c13)C(=O)N(Cc1ccccc1OC)C2 | x | 0.6 | x | x | x | x
Cn1nc(C(=O)NNC(=O)c2ccc(Cl)c(S(N)(=O)=O)c2)c2ccccc2c1=O | -1.9 | 1.6 | -0.3 | 4.4 | -1.1 | x
O=C(NCCc1c[nH]c2ccccc12)OCCSS(=O)(=O)O | -20.4 | 11.6* | 0.1 | 4.7 | -4.3 | 3.9
Cc1ccc(C2(c3noc(CN4CCOCC4)n3)CCCC2)cc1 | -6.5 | -0.7 | 1.0 | 1.9 | -10.3 | x
CC(=O)C1=C(O)C(=O)N(Cc2cccnc2)C1c1ccccc1 (configuration not stated) | -7.4 | 6.4* | 0.4 | -1.5 | 3.0 | 1.7
N#CC(C(=O)c1ccco1)c1ccccn1 (configuration not stated) | -7.6 | 5.9* | 0.3 | -1.0 | -5.5 | 3.8
O=C(N/N=C/c1cc(Br)c(O)c(Br)c1)C1CC1 | -4.3 | 5.3* | 1.2 | 8.2 | -1.5 | 4.6*
CCOC(=O)C(=CNc1ccc(N2CCOCC2)cc1)C(=O)OCC | -4.5 | 3.3 | 0.8 | 5.6 | 4.0 | x
COc1ccc(-c2nnc(-c3cccs3)o2)cc1OC | -8.2 | 5.3* | -7.3 | 3.7 | 4.3 | 0.7
O=C(N/N=C/c1ccc[nH]1)c1cc(-c2cccs2)nc2ccccc12 | -2.1 | 4.9* | 0.8 | -6.1 | -5.0 | 4.5
COc1cc(-c2ccc(Nc3ccccc3C(=O)O)c(OC)c2)ccc1Nc1ccccc1C(=O)O | -6.7 | 4.9* | x | x | x | 5.3*
Cc1ccc(C2(c3noc(CN4CCC(C(=O)N5CCOCC5)CC4)n3)CCCC2)cc1 | -0.8 | 4.7* | 0.8 | 5.9 | -2.4 | -0.4
COC(=O)C1=C(C)N(Cc2ccc(Br)cc2)C(=S)NC1c1ccccc1 (configuration not stated) | x | 1.4 | x | x | x | x
CC(C)c1[nH]nc2c1C(c1cccc(C(F)(F)F)c1)N(Cc1ccccc1)C2=O (configuration not stated) | x | 1.3 | x | x | x | x
CC(C)(C)c1ccc(S(=O)(=O)N2CCN(C(=O)C(=O)c3cccc(C(F)(F)F)c3)CC2)cc1 | x | -0.1 | x | x | x | x
O=C(N/N=C/c1cc([N+](=O)[O-])ccc1O)C1CC1 | -5.1 | 5.4* | -1.4 | -4.1 | -0.8 | 3.0
CCCN1CCCCC(NC(=O)c2ccc3ccccc3c2)C1=O (configuration not stated) | x | 0.2 | x | x | x | x
COc1cc(/C=N/NC(=O)c2ccc3c(c2)OCCO3)cc(Br)c1O | -4.8 | 5.2* | x | 1.8 | -0.5 | 5.3*
COc1ccccc1C(=O)N1CCN(C(=O)[C@@H](Cc2ccccc2)NC(=O)[C@H]2O[C@@H](n3cnc(C(N)=O)n3)[C@H](O)[C@@H]2O)CC1 | x | 0.8 | x | x | x | x
CC(C)C[C@@H]1NC(=O)[C@@H]2CSCCS(=O)(=O)N2C1=O | x | -0.6 | x | x | x | x
COc1ccc(NS(=O)(=O)c2cccc(C(=O)NN=Cc3cc(Br)c(O)c(Br)c3)c2)cc1 | -5.8 | 5.7* | -0.5 | 7.6 | 3.1 | 4.9*
O=C1CNC(=S)N1c1nc(-c2ccccc2)cs1 | -3.1 | 1.5 | -8.5 | -5.6 | 1.6 | x
O=C(N/N=C/c1ccc(O)cc1)c1ccncc1 | -0.1 | 2.4 | -4.8 | 13.3 | 0.5 | x
